Measured values as given in ChEMBL document CHEMBL4425122, “Discovery of 1-(1H-Pyrazolo[4,3-c]pyridin-6-yl)urea Inhibitors of Extracellular Signal-Regulated Kinase (ERK) for the Treatment of Cancers” (J Med Chem, 2016).
≈ marks a conversion by molar mass, not a printed value. Calls of active or inactive are those of the source. The rule behind the calls is not given here.

Columns and labels:
[1] = Cmax in mouse xenografted with human A375SM cells at 25 mg/kg, po bid measured on day 20; format: ADME, organism-based; set-up: dose 25 mg/kg, route oral; settings: in vivo
Procedure, shortened: (§1)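 Mice bearing A375SM xenografts dosed orally in PEG300:H2O (50:50 v/v) at 25 or 50 mg/kg BID or 100 mg/kg QD for 20 days, vehicle arm for comparison; tumor volume followed versus vehicle. Plasma exposure (AUC, Cmax, Tmax) measured on day 20.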

[2] = tested on: A375-SM; assay: Antitumor activity against human A375SM cells xenografted in mouse assessed as tumor regression at 50 mg/kg, po administered bid for 20 days measured after final dosage relative to vehicle treated control; format: functional; procedure, shortened: as §1
[3] = tested on: A375-SM; assay: Antitumor activity against human A375SM cells xenografted in mouse assessed as tumor regression at 100 mg/kg, po administered qd for 20 days measured after final dosage relative to vehicle treated control; format: functional; procedure, shortened: as §1
[4] = Oral bioavailability in rat at 1 mg/kg; format: ADME, organism-based; settings: in vivo
Procedure, shortened: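 Rats dosed PO at 1 mg/kg as solution in PEG400:H2O (60:40 v/v).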

[5] = Plasma concentration in mouse xenografted with human A375SM cells at 100 mg/kg, po administered qd for 20 days measured after 12 hrs of final dose; format: ADME, organism-based
Procedure, shortened: (§2)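 A375SM xenograft mice given 100 mg/kg QD orally in PEG300:H2O (50:50 v/v) for 20 days; after final dose on day 20, blood taken at several time points from this arm and vehicle arm for compound exposure and pRSK and pERK levels.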

[6] = Tmax in mouse xenografted with human A375SM cells at 50 mg/kg, po bid; format: ADME, organism-based; settings: in vivo; procedure, shortened: as §1
[7] = tested on: A375-SM; assay: Antiproliferative activity against human A375SM cells harboring BRAF V600E mutant measured after 96 hrs by Cell Titer-Glo assay; format: functional, cell-based
Procedure, shortened: (§3)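 Cells in DMEM/10 mM HEPES/10% FBS added after compound, incubated 96 h at 37 °C, 5% CO2; equilibrated 15 min at room temperature, viability by CellTiter-Glo luminescence. IC50 from 10-point, 3-fold titration curves.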

[8] = target: Cytochrome P450 3A4 (Homo sapiens, UniProt P08684); assay: Inhibition of CYP3A4 (unknown origin); format: ADME
Sequence of Cytochrome P450 3A4 (P08684 whole entry): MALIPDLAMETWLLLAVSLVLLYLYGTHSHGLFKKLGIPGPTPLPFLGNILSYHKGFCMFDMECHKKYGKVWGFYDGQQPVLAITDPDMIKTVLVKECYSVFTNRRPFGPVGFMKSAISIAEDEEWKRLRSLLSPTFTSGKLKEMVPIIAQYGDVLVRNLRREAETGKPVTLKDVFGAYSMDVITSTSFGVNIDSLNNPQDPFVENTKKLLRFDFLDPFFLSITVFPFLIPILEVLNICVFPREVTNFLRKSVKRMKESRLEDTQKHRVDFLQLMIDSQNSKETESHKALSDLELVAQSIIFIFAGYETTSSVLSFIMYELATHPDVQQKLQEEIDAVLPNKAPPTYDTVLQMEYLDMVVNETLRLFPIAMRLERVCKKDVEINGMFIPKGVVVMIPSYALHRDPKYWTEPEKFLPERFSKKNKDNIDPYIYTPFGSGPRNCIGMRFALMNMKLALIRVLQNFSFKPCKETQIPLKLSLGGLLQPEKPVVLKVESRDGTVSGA

[9] = Protein binding in rat plasma; format: ADME, cell-free; settings: read-out: PPB (converted)
[10] = organism: Homo sapiens; assay: Selectivity ratio, ratio of IC50 for recombinant human GST-tagged ERK2 expressed in Escherichia coli to IC50 for ERK1 (unknown origin)
Procedure, shortened: (§4)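 Part of a counter-screen panel of 101 kinases. Fold selectivity is each kinase's IC50 relative to the IC50 from the Invitrogen ERK2 assay.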

[11] = Dose normalized AUC in rat at 0.5 mg/kg, iv; format: ADME, organism-based; settings: in vivo
[12] = tested on: A375-SM; assay: Antitumor activity against human A375SM cells xenografted in mouse assessed as tumor regression compound administered orally for 20 days measured after final dosage relative to vehicle treated control; format: functional
[13] = AUC in mouse xenografted with human A375SM cells at 25 mg/kg, po bid measured on day 20; format: ADME, organism-based; settings: in vivo; procedure, shortened: as §1
[14] = target: Voltage-gated inwardly rectifying potassium channel KCNH2 (Homo sapiens, UniProt Q12809); assay: Inhibition of human ERG
Sequence of Voltage-gated inwardly rectifying potassium channel KCNH2 (Q12809 whole entry): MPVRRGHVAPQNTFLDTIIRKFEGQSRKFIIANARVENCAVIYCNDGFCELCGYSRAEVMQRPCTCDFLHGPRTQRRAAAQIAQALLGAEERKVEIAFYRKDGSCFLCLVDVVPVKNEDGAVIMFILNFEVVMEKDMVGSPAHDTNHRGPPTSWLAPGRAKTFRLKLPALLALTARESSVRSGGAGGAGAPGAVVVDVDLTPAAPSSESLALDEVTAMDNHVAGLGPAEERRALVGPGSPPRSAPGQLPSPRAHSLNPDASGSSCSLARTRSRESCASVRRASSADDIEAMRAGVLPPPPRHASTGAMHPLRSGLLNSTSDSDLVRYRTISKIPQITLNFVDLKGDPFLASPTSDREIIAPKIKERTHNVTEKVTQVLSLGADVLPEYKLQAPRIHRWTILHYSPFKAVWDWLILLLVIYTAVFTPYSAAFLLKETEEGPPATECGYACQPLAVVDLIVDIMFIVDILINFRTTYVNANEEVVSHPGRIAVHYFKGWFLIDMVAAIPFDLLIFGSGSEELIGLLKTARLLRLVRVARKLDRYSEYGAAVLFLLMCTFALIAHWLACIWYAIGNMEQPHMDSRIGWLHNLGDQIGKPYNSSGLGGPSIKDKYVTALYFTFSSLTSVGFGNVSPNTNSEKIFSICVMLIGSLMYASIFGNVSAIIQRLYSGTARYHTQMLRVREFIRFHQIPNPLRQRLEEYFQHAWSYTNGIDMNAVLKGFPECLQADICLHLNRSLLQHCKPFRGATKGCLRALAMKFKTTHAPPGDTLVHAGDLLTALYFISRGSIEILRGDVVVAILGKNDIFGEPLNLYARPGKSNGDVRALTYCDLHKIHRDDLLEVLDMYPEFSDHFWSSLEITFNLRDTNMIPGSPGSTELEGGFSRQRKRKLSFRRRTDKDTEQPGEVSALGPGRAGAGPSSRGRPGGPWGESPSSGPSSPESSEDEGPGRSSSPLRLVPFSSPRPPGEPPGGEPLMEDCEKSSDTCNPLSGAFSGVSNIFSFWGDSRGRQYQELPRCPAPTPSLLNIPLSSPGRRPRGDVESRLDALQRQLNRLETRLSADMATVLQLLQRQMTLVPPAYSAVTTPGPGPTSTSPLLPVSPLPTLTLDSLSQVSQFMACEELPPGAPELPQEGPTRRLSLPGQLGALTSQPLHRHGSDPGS

[15] = Tmax in mouse xenografted with human A375SM cells at 100 mg/kg, po qd; format: ADME, organism-based; settings: in vivo; procedure, shortened: as §1
[16] = Plasma concentration in mouse xenografted with human A375SM cells at 100 mg/kg, po administered qd for 20 days measured after 2 hrs of final dose; format: ADME, organism-based; procedure, shortened: as §2
[17] = Cmax in mouse xenografted with human A375SM cells at 100 mg/kg, po qd measured on day 20; format: ADME, organism-based; set-up: dose 100 mg/kg, route oral; settings: in vivo; procedure, shortened: as §1
[18] = Volume of distribution at steady state in rat at 0.5 mg/kg, iv; format: ADME, organism-based; settings: in vivo, read-out: Vdss
Procedure, shortened: (§5)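 Rats dosed IV at 0.5 mg/kg as solution in PEG400:H2O (60:40 v/v).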

[19] = Plasma concentration in mouse xenografted with human A375SM cells at 100 mg/kg, po administered qd for 20 days measured after 8 hrs of final dose; format: ADME, organism-based; procedure, shortened: as §2
[20] = tested on: Mus musculus; assay: In vivo inhibition of MEK in mouse xenografted with human A375SM cells assessed as inhibition ERK phosphorylation at 100 mg/kg, po administered qd for 20 days measured after 2 to 24 hrs post final dosage; format: functional, organism-based; procedure, shortened: as §2
[21] = Half life in rat at 0.5 mg/kg, iv; format: ADME, organism-based; settings: in vivo; procedure, shortened: as §5
[22] = Solubility in human FaSSIF at pH 6.5; format: physicochemical
Procedure, shortened: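 Solubility measured in human fasted-state simulated intestinal fluid at pH 6.5.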

[23] = tested on: A375-SM; assay: Antitumor activity against human A375SM cells xenografted in mouse assessed as tumor growth inhibition at 25 mg/kg, po administered bid for 20 days measured after final dosage relative to vehicle treated control; format: functional; settings: 480 h, read-out: TGI; procedure, shortened: as §1
[24] = tested on: CHL-1; assay: Antiproliferative activity against human CHL-1 cells measured after 96 hrs by Cell Titer-Glo assay; format: functional, cell-based; settings: CHL-1, 96 h; procedure, shortened: as §3
[25] = organism: Homo sapiens; assay: Selectivity ratio, ratio of IC50 for recombinant human GST-tagged ERK2 expressed in Escherichia coli to IC50 for BRAF (unknown origin)
Procedure, shortened: (§6)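 Kinase counter-screen using a coupled format: the kinase's effect was read as activity of downstream ERK. Fold selectivity is the kinase IC50 relative to the IC50 from the Invitrogen ERK2 assay.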

[26] = organism: Homo sapiens; assay: Selectivity ratio, ratio of IC50 for recombinant human GST-tagged ERK2 expressed in Escherichia coli to IC50 for MEK1 (unknown origin); procedure, shortened: as §6
[27] = organism: Homo sapiens; assay: Selectivity ratio, ratio of IC50 for recombinant human GST-tagged ERK2 expressed in Escherichia coli to IC50 for MEK2 (unknown origin); procedure, shortened: as §4
[28] = AUC in mouse xenografted with human A375SM cells at 50 mg/kg, po bid measured on day 20; format: ADME, organism-based; settings: in vivo; procedure, shortened: as §1
[29] = organism: Homo sapiens; assay: Selectivity ratio, ratio of IC50 for recombinant human GST-tagged ERK2 expressed in Escherichia coli to IC50 for PDGFRalpha D842V mutant (unknown origin); procedure, shortened: as §4
[30] = Plasma concentration in mouse xenografted with human A375SM cells at 100 mg/kg, po administered qd for 20 days measured after 6 hrs of final dose; format: ADME, organism-based; procedure, shortened: as §2
[31] = organism: Homo sapiens; assay: Selectivity ratio, ratio of IC50 for recombinant human GST-tagged ERK2 expressed in Escherichia coli to IC50 for PDGFRalpha V561D mutant (unknown origin); procedure, shortened: as §4
[32] = Inhibition of ERK (unknown origin) assessed as inhibition of RSK phosphorylation; set-up: species or system Homo sapiens
[33] = Plasma clearance in rat at 0.5 mg/kg, iv; format: ADME, organism-based; procedure, shortened: as §5
[34] = Tmax in mouse xenografted with human A375SM cells at 25 mg/kg, po bid; format: ADME, organism-based; settings: in vivo; procedure, shortened: as §1
[35] = organism: Homo sapiens; assay: Selectivity ratio, ratio of IC50 for recombinant human GST-tagged ERK2 expressed in Escherichia coli to IC50 for MELK (unknown origin); procedure, shortened: as §4
[36] = tested on: Mus musculus; assay: In vivo inhibition of ERK in mouse xenografted with human A375SM cells assessed as inhibition RSK phosphorylation at 100 mg/kg, po administered qd for 20 days measured after 2 to 24 hrs post final dosage; format: functional, organism-based; procedure, shortened: as §2
[37] = target: Dual specificity mitogen-activated protein kinase kinase; MEK1/2 (Homo sapiens, UniProt P36507+Q02750); assay: Inhibition of MEK in human A375 cells assessed as inhibition of ERK phosphorylation; format: cell-based
[38] = organism: Homo sapiens; assay: Selectivity ratio, ratio of IC50 for recombinant human GST-tagged ERK2 expressed in Escherichia coli to IC50 for FLT4 (unknown origin); procedure, shortened: as §4
[39] = Inhibition of ERK in human A375SM cells harboring BRAF V600E mutant assessed as inhibition of RSK phosphorylation measured after 4 hrs by mesoscale electrochemiluminescent sandwich assay; format: cell-based; settings: A375-SM
Procedure, shortened: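 A375SM (BRAF V600E melanoma) cells, 10,000 per well, treated 4 h; lysed 20 min at 4 °C in Tris/NaCl/EGTA/EDTA/Triton/NaF buffer with protease and phosphatase inhibitors. Lysate captured with biotin anti-RSK1 on streptavidin MSD plate, detected with SULFO-TAG anti-pRSK (pThr359/Ser363) overnight at 4 °C; electrochemiluminescence read. IC50 from 11-point titration.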

[40] = target: Mitogen-activated protein kinase 1 (Homo sapiens, UniProt P28482); assay: Inhibition of human ERK2 preincubated for 15 mins followed by addition of IMAP peptide substrate and ATP measured after 60 mins by IMAP-FP assay
Sequence of Mitogen-activated protein kinase 1 (P28482 whole entry): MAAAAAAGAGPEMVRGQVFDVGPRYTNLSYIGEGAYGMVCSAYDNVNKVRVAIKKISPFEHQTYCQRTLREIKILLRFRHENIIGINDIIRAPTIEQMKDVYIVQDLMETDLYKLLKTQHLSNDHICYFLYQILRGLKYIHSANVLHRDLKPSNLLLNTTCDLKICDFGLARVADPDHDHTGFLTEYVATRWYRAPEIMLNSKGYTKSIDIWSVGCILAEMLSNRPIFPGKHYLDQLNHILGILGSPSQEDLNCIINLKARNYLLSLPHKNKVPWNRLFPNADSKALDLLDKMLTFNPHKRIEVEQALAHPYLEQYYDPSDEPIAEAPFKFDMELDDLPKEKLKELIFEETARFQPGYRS
Procedure, shortened: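 Final: 0.5 nM hERK2, 900 nM unlabeled + 80 nM labeled peptide, 30 µM ATP; 60 min, quenched with IMAP beads in binding buffer with 24 mM NaCl, read by fluorescence polarization after 60 min.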

[41] = Plasma concentration in mouse xenografted with human A375SM cells at 100 mg/kg, po administered qd for 20 days measured after 24 hrs of final dose; format: ADME, organism-based; procedure, shortened: as §2
[42] = Cmax in mouse xenografted with human A375SM cells at 50 mg/kg, po bid measured on day 20; format: ADME, organism-based; set-up: dose 50 mg/kg, route oral; settings: in vivo; procedure, shortened: as §1
[43] = AUC in mouse xenografted with human A375SM cells at 100 mg/kg, po qd measured on day 20; format: ADME, organism-based; settings: in vivo; procedure, shortened: as §1
[44] = Inhibition of ERK human A375 cells assessed as inhibition of RSK phosphorylation measured after 4 hrs by mesoscale electrochemiluminescent sandwich assay; settings: A-375, 4 h

With Cc1cc(-c2n[nH]c3cc(NC(=O)N[C@H](C)c4ccccc4)ncc23)ccn1 the Cmax [1] was 12 µM, the Activity [2] was 47% and the Activity [3] was 42%. The bioavailability [4] was 12%, the concentration at 12 h [5] was 1.6 µM and the Tmax [6] was 11 h. For the same compound, the IC50 [7] was 43 nM, the IC50 [8] was 3900 nM and the fraction unbound [9] was 0.012. The Ratio IC50 [10] was less than 100, the AUC/dose [11] was 1.3 µM·h/mg/kg and the Activity [12] was “Dose-dependent effect”. For the same compound, the AUC [13] was 95 µM·h, the IC50 [14] was greater than 20000 nM and the Tmax [15] was 4 h. For the same compound, the concentration at 2 h [16] was 20 µM, the Cmax [17] was 27 µM and the Vd [18] was 1.7 L/kg. For the same compound, the concentration at 8 h [19] was 6.7 µM, the inhibition [20] was “inactive” and the half-life [21] was 0.7 h. For the same compound, the solubility [22] was 18 µM (≈ 6.7 µg/mL), the inhibition in vivo at 25 mg/kg [23] was 82% and the IC50 [24] was 1300 nM. The Ratio IC50 [25] was less than 100, the Ratio IC50 [26] was less than 100 and the Ratio IC50 [27] was less than 100. The AUC [28] was 240 µM·h, the Ratio IC50 [29] was less than 100 and the concentration at 6 h [30] was 5.2 µM. The Ratio IC50 [31] was less than 100, the IC50 [32] was 77 nM and the clearance [33] was 35 mL/min/kg. The Tmax [34] was 11 h, the Ratio IC50 [35] was less than 100 and the inhibition [36] was “Active”. For the same compound, the IC50 [37] was greater than 10000 nM, the Ratio IC50 [38] was less than 100 and the IC50 [39] was 70 nM. It also gave an IC50 [40] of 0.2 nM, a concentration at 24 h [41] of 0.1 µM and a Cmax [42] of 23 µM. For the same compound, the AUC [43] was 320 µM·h.

C[C@@H](NC(=O)Nc1cc2[nH]nc(-c3ccc(F)cc3)c2cn1)c1ccccc1 gave an IC50 [39] of 360 nM and an IC50 [40] of 0.8 nM.

For Cc1cc(-c2n[nH]c3cc(NC(=O)NCCc4ccccc4)ncc23)ccn1, the IC50 [44] was 110 nM.

In the case of Cc1cc(-c2n[nH]c3cc(NC(=O)N[C@H](C)c4ccccc4)ncc23)cc(C)n1, the IC50 [8] is reported as 780 nM, the IC50 [14] is reported as greater than 20000 nM and the IC50 [39] is reported as 130 nM. The IC50 [40] was 0.3 nM.

With CCCc1n[nH]c2cc(NC(=O)N[C@H](C)c3ccccc3)ncc12 the IC50 [39] was 350 nM and the IC50 [40] was 2 nM.
